Experimental data: ChEMBL document CHEMBL4014308, “Amphiphilic Tobramycin-Lysine Conjugates Sensitize Multidrug Resistant Gram-Negative Bacteria to Rifampicin and Minocycline” (J Med Chem, 2017)
Calls of active or inactive are those of the source. No cut-off for these calls is given here.

What was measured:
Acinetobacter baumannii [1] = experiment: Potentiation of minocycline-induced antibacterial activity against multidrug-resistant Acinetobacter baumannii AB030 at 4 ug/ml after 18 hrs by checkerboard assay; assay type: functional
In short: (§1)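 Checkerboard in Mueller-Hinton broth: antibiotic serially diluted along one axis and adjuvant along the other (10 × 7 matrix). Inoculum from a 0.5 McFarland saline suspension diluted 1:50 in MHB; 18 h at 37 °C, then plate read. MIC is the lowest concentration with no growth. FIC of each agent is its concentration in a no-growth well divided by its MIC alone; FIC index is the sum of both. FIC index ≤0.5 counts as synergy.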

Pseudomonas aeruginosa [2] = experiment: Synergistic antibacterial activity against Pseudomonas aeruginosa PAO1 after 18 hrs in presence of vancomycin by checkerboard assay; assay type: functional; conditions: PAO1, 18 h
In short: (§2)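 Checkerboard in MHB: antibiotic diluted along one axis and adjuvant along the other (10 × 7 matrix). Inoculum was a 1:50 dilution in MHB of a 0.5 McFarland saline suspension; incubated 18 h at 37 °C. Each FIC = concentration in the no-growth well divided by the MIC alone; FIC index = sum of both FICs. ≤0.5 synergy, 0.5–4 no interaction, ≥4 antagonism.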

Enterobacter cloacae [3] = experiment: Synergistic antibacterial activity against multidrug-resistant Enterobacter cloacae 117029 after 18 hrs in presence of rifampicin by checkerboard assay; assay type: functional; conditions: Enterobacter cloacae, 117029, 18 h
In short: (§3)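 Checkerboard in MHB with a 10 × 7 matrix: antibiotic serially diluted along one axis, adjuvant along the other. Inoculum was a 1:50 dilution of a 0.5 McFarland suspension, incubated 18 h at 37 °C and read on a plate reader. Each FIC is the concentration in a no-growth well divided by the MIC alone; FIC index is their sum, with ≤0.5 taken as synergy.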

Pseudomonas aeruginosa [4] = experiment: Potentiation of minocycline-induced antibacterial activity against multidrug/extremely drug-resistant/colistin-resistant Pseudomonas aeruginosa isolate 91433 at 4 ug/ml after 18 hrs by checkerboard assay; assay type: functional; in short: as §1
Acinetobacter baumannii [5] = experiment: Synergistic antibacterial activity against multidrug-resistant Acinetobacter baumannii AB027 after 18 hrs in presence of minocycline by checkerboard assay; assay type: functional; conditions: AB027, 18 h; in short: as §3
[6] = system: Stenotrophomonas maltophilia; experiment: Antibacterial activity against Stenotrophomonas maltophilia isolate CAN-ICU 62584 after 18 hrs by microtiter dilution assay; assay type: functional; conditions: isolate CAN-ICU 62584, 18 h
In short: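 Broth microdilution per CLSI. Overnight culture adjusted to 0.5 McFarland in saline, diluted 1:50 in Mueller-Hinton broth, and added to an equal volume of 2-fold serial compound dilutions in MHB. Incubated 18 h at 37 °C. MIC taken as the lowest concentration with no visible growth.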

Pseudomonas aeruginosa [7] = experiment: Antibacterial activity against multidrug/extremely drug-resistant/colistin-resistant Pseudomonas aeruginosa isolate 101243 after 18 hrs by microtiter dilution assay; assay type: functional; conditions: isolate 101243, 18 h
In short: (§4)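 Broth microdilution following CLSI guidelines. An overnight culture was adjusted to 0.5 McFarland in saline, then diluted 1:50 in Mueller-Hinton broth. This inoculum was added in equal volume to 2-fold serial dilutions of agent in MHB and incubated 18 h at 37 °C. MIC was the lowest concentration with no visible growth.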

Pseudomonas aeruginosa [8] = experiment: Antibacterial activity against gentamicin-resistant Pseudomonas aeruginosa isolate CAN-ICU 62308 after 18 hrs by microtiter dilution assay; assay type: functional; conditions: isolate CAN-ICU 62308, 18 h; in short: as §4
Klebsiella pneumoniae = experiment: Synergistic antibacterial activity against multidrug-resistant Klebsiella pneumoniae 116381 after 18 hrs in presence of rifampicin by checkerboard assay; assay type: functional; conditions: Klebsiella pneumoniae, 116381, 18 h
In short: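 Checkerboard in Mueller-Hinton broth: antibiotic serially diluted along one axis and adjuvant along the other (10 × 7 matrix). Inoculum was overnight culture set to 0.5 McFarland in saline, then diluted 1:50 in broth. Incubated 18 h at 37 °C. MIC was the lowest concentration with no growth. FIC index is the sum of both FICs (combination concentration ÷ MIC alone); ≤0.5 counted as synergy.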

Pseudomonas aeruginosa [9] = experiment: Potentiation of rifampicin-induced antibacterial activity against multidrug/extremely drug-resistant/colistin-susceptible Pseudomonas aeruginosa isolate P259-96918 at 4 ug/ml after 18 hrs by checkerboard assay; assay type: functional; in short: as §1
Acinetobacter baumannii [10] = experiment: Antibacterial activity against multidrug-resistant Acinetobacter baumannii AB030 after 18 hrs by microtiter dilution assay; assay type: functional; conditions: AB030, 18 h; in short: as §4
Pseudomonas aeruginosa [11] = experiment: Antibacterial activity against multidrug/extremely drug-resistant/colistin-susceptible Pseudomonas aeruginosa isolate P262-101856 infected in Galleria mellonella assessed as mortality at 75 mg/kg after 24 hrs relative to control; assay type: functional; conditions: isolate P262-101856, 24 h
In short: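 Galleria mellonella larvae (about 250 mg, used within 7 days; 15 per group) were injected with 10 µL of XDR P. aeruginosa P262 at 1.0×10^3 CFU/mL. At 2 h they received a single 10 µL injection: monotherapy at 75 mg/kg, or combinations at 12.5+12.5 to 75+75 mg/kg. PBS vehicle served as control. Survival was scored over 24 h at 37 °C.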

Enterobacter cloacae [12] = experiment: Potentiation of minocycline-induced antibacterial activity against multidrug-resistant Enterobacter cloacae 117029 at 4 ug/ml after 18 hrs by checkerboard assay; assay type: functional; in short: as §1
Pseudomonas aeruginosa [13] = experiment: Potentiation of minocycline-induced bactericidal activity against Pseudomonas aeruginosa PAO1 at 0.125 times antibacterial MIC after 90 mins; assay type: functional
In short: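 Combination time-kill in PAO1 (LB, 37 °C). Aliquots taken at 0–360 min, serially diluted in PBS, plated on LB agar, and CFU counted after 20 h at 37 °C.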

Pseudomonas aeruginosa [14] = experiment: Potentiation of chloramphenicol-induced antibacterial activity against Pseudomonas aeruginosa PAO1 at 4 ug/ml after 18 hrs by checkerboard assay; assay type: functional; in short: as §1
Pseudomonas aeruginosa [15] = experiment: Potentiation of rifampicin-induced antibacterial activity against multidrug/extremely drug-resistant/colistin-susceptible Pseudomonas aeruginosa isolate P264-104354 at 4 ug/ml after 18 hrs by checkerboard assay; assay type: functional
In short: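 Checkerboard broth microdilution in MHB: antibiotic serially diluted along one axis, adjuvant along the other (10 × 7 matrix). Inoculum from 0.5 McFarland saline suspension diluted 1:50 in MHB; 18 h at 37 °C. MIC taken as lowest concentration with no growth. FIC per agent = combination MIC/MIC alone; FIC index = sum (≤0.5 synergy).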

Pseudomonas aeruginosa [16] = experiment: Antibacterial activity against gentamicin/tobramycin-resistant Pseudomonas aeruginosa isolate CANWARD-2011 96846 after 18 hrs by microtiter dilution assay; assay type: functional; conditions: isolate CANWARD-2011 96846, 18 h; in short: as §4
[17] = Ratio of cytotoxic concentration against human DU145 cells to synergistic concentration for Pseudomonas aeruginosa PAO1 in presence of minocycline
Pseudomonas aeruginosa [18] = experiment: Potentiation of rifampicin-induced antibacterial activity against Pseudomonas aeruginosa PAO750 harboring RND efflux pump/OpmH deletion mutant after 18 hrs by checkerboard assay; assay type: functional; in short: as §1
Pseudomonas aeruginosa [19] = experiment: Synergistic antibacterial activity against Pseudomonas aeruginosa PAO1 after 18 hrs in presence of minocycline by checkerboard assay; assay type: functional; conditions: PAO1, 18 h; in short: as §2
Pseudomonas aeruginosa [20] = experiment: Bactericidal activity against Pseudomonas aeruginosa PAO1 at 0.125 times antibacterial MIC after 6 hrs; assay type: functional

Q: With `Cl.Cl.Cl.Cl.Cl.Cl.Cl.NCCCC[C@H](N)C(=O)N(CCCCCCCCCCCCO[C@@H]1[C@@H](O[C@H]2O[C@H](CO)[C@@H](O)[C@H](N)[C@H]2O)[C@H](N)C[C@H](N)[C@H]1O[C@H]1O[C@H](CN)[C@@H](O)C[C@H]1N)Cc1c2ccccc2c(Cl)c2ccccc12` as the compound, how does the “fractional inhibitory concentration index (FICI)” value (Acinetobacter baumannii [1]) read?
A: 0.375

Q: What about the MIC (Pseudomonas aeruginosa [2]) of the same compound?
A: 4 µg/mL

Q: And the MIC (Enterobacter cloacae [3])?
A: 4 µg/mL

Q: What about the “fractional inhibitory concentration index (FICI)” value (Pseudomonas aeruginosa [4]) of the same compound?
A: 0.266

Q: And the MIC (Acinetobacter baumannii [5])?
A: 1 µg/mL

Q: What about the MIC [6] of the same compound?
A: > 128 µg/mL

Q: And the MIC (Pseudomonas aeruginosa [7])?
A: 16 µg/mL

Q: And the MIC (Pseudomonas aeruginosa [8])?
A: 16 µg/mL

Q: And the MIC (Klebsiella pneumoniae)?
A: 4 µg/mL

Q: What about the “fractional inhibitory concentration index (FICI)” value (Pseudomonas aeruginosa [9]) of the same compound?
A: 0.039

Q: What about the MIC (Acinetobacter baumannii [10]) of the same compound?
A: 64 µg/mL

Q: What about the mortality at 75 mg/kg (Pseudomonas aeruginosa [11]) of the same compound?
A: 100%

Q: What about the “fractional inhibitory concentration index (FICI)” value (Enterobacter cloacae [12]) of the same compound?
A: 0.062

Q: What about the Activity (Pseudomonas aeruginosa [13]) of the same compound?
A: Active

Q: And the “fractional inhibitory concentration index (FICI)” value (Pseudomonas aeruginosa [14])?
A: 0.156

Q: What about the “fractional inhibitory concentration index (FICI)” value (Pseudomonas aeruginosa [15]) of the same compound?
A: 0.094

Q: And the MIC (Pseudomonas aeruginosa [16])?
A: 32 µg/mL

Q: And the Ratio [17]?
A: 6

Q: What about the “fractional inhibitory concentration index (FICI)” value (Pseudomonas aeruginosa [18]) of the same compound?
A: 0.156

Q: What about the MIC (Pseudomonas aeruginosa [19]) of the same compound?
A: 1 µg/mL

Q: What about the Activity (Pseudomonas aeruginosa [20]) of the same compound?
A: inactive
